pEC50: −log10 of the molar value.
Assays:
[1] = system: Trypanosoma cruzi; test: Antitrypanosomal activity against Trypanosoma cruzi Tulahuen trypomastigotes expressing green florescent protein infected in cardiomyocytes assessed as inhibition of parasite growth after 72 hrs by fluorescence microscopy; format: functional, organism-based
Outline: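 GFP-expressing T. cruzi Tulahuen 20A-clone trypomastigotes infect cardiomyocyte monolayers at 10 parasites per cell in DMEM + 10% FBS; unbound parasites are washed off. At 24 h, inhibitors (1–25 nM, in DMSO/phenol-red-free DMEM) are added and cultured 48 h, in triplicate. At 72 h, infection is read as fluorescence (RFU), or cells are fixed in paraformaldehyde and stained with DAPI/phalloidin for microscopy. Posaconazole is the control.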

[2] = system: Trypanosoma cruzi; test: Antitrypanosomal activity against Trypanosoma cruzi Tulahuen trypomastigotes expressing green florescent protein infected in cardiomyocytes assessed as inhibition of parasite growth at 10 nM after 72 hrs by fluorescence microscopy; format: functional
[3] = target: Sterol 14-alpha demethylase (Trypanosoma cruzi (strain CL Brener)) (UniProt Q7Z1V1); test: Binding affinity to Trypanosoma cruzi CYP51 by spectral ligand binding assay
Outline: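 Full-length Tulahuen T. cruzi CYP51 at ~1 μM in 20 mM K-phosphate pH 7.4, 200 mM NaCl, 0.1 mM EDTA, 25 °C, 5 cm path. Ligand is titrated 0.2–2.0 μM in 0.2 μM steps, with DMSO matched in the reference cuvette. The Soret red-shift difference spectra (peak-to-trough ΔA) are fit to a quadratic tight-binding equation, giving Ks and ΔAmax/Ks.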

[4] = target: Sterol 14-alpha demethylase (Trypanosoma cruzi (strain CL Brener)) (UniProt Q7Z1V1); test: Inhibition of Trypanosoma cruzi CYP51 assessed as substrate conversion level using [3H]eburicol substrate at inhibitor/enzyme molar ratio of 2 after 1 hr by HPLC method; design: scale not given: the % may be the effect or the level left
Outline: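 Reconstituted full-length CYP51 (1 μM) with 2 μM CPR, 100 μM dilauroylphosphatidylcholine, and an isocitrate dehydrogenase/isocitrate system in 20 mM MOPS pH 7.4, 50 mM KCl, 5 mM MgCl₂, 10% glycerol. [³H]eburicol is final 50 μM; enzyme/substrate/inhibitor ratio is 1:50:2. After 5 min preincubation at 37 °C, 100 μM NADPH starts the 1 h reaction. Sterols are ethyl acetate-extracted and resolved by reverse-phase HPLC with radiodetection.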

Sequence of Sterol 14-alpha demethylase (Trypanosoma cruzi (strain CL Brener)) (Q7Z1V1 whole entry, looked up): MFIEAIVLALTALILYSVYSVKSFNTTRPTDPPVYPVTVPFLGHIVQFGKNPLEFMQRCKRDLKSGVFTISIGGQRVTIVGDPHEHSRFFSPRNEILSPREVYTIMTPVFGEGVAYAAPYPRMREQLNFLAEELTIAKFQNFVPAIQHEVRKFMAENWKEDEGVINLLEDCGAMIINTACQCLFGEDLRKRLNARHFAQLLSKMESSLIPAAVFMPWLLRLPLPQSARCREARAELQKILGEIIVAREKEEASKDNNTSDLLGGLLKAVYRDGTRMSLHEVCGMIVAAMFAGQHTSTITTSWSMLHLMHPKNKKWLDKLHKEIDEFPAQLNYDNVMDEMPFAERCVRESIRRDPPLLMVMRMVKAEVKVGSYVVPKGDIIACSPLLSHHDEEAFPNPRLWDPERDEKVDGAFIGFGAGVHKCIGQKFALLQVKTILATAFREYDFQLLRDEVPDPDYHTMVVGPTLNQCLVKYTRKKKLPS

Ks [3] | Activity [4] | SMILES | pEC50 [1] | inhibition at 0.01 µM [2]
 |  | CC[C@@H]([C@H](C)O)n1ncn(-c2ccc(N3CCN(c4ccc(OC[C@@H]5CO[C@@](Cn6cncn6)(c6ccc(F)cc6F)C5)cc4)CC3)cc2)c1=O [POSACONAZOLE] | 8.30 | 64%
0.715 µM | 52.5% | O=C(Nc1ccc(Sc2ccc([N+](=O)[O-])cc2)cc1)O[C@@H](Cn1ccnc1)c1ccc(Cl)cc1 | 8.60 | 62.5%
0.162 µM | 12.5% | O=C(Nc1ccc(Sc2ccc([N+](=O)[O-])cc2)cc1)O[C@H](Cn1ccnc1)c1ccc(Cl)cc1 | 8.82 | 70%
0.032 µM | 8.5% | CC(C)c1ccc(NC(=O)O[C@H](Cn2ccnc2)c2ccc(F)cc2)cc1 | 8.26 | 69.3%
 | 0.8% | O=C(Nc1ccc(N2CCN(c3ccc(Cl)c(Cl)c3)CC2)cc1)O[C@@H](Cn1ccnc1)c1ccc(Cl)cc1Cl | 8.92 | 83%
 | 3.8% | O=C(Nc1ccc(N2CCN(c3ccc(Cl)c(Cl)c3)CC2)cc1)O[C@H](Cn1ccnc1)c1ccc(Cl)cc1Cl | 8.89 | 73.5%
0.6 µM | 93.9% | O=C(NCCCn1ccnc1)O[C@H](Cn1ccnc1)c1ccc(F)cc1 |  | 
0.087 µM | 89.2% | O=C(NCCCn1ccnc1)O[C@@H](Cn1ccnc1)c1ccc(F)cc1 |  | 
0.087 µM | 79.5% | O=C(O[C@@H](Cn1ccnc1)c1ccccc1)c1ccc(-c2ccccc2)cc1 | 7.82 | 29.5%
0.046 µM | 0.7% | O=C(O[C@H](Cn1ccnc1)c1ccccc1)c1ccc(-c2ccccc2)cc1 | 8.92 | 76.3%
0.083 µM | 86.5% | CC(C)c1ccc(NC(=O)O[C@@H](Cn2ccnc2)c2ccc(F)cc2)cc1 | 7.70 | 32.1%

SMILES | Ks [3] | Activity [4] | pEC50 [1] | inhibition at 0.01 µM [2]
CC(C)c1ccc(NC(=O)O[C@H](Cn2ccnc2)c2ccc(Cl)cc2)cc1 |  | 1.9% | 9.00 | 74.5%
CC(C)c1ccc(NC(=O)O[C@@H](Cn2ccnc2)c2ccc(Cl)cc2)cc1 |  | 90% | 7.66 | 30.5%
